According to ChEMBL document CHEMBL1123326, “Sequentially labile water-soluble prodrugs of alprazolam” (J Med Chem, 1986):

Key:
[1] = target: T1, GABA-A receptor; anion channel (Mus musculus) (UniProt Q8BHJ7+P26048+Q8QZW7+P50571+Q9R0Y8+P22723+A2AMW3+P62812+Q9JLF1+P26049+P22933+Q9D6F4+P63080+P27681+P16305); experiment: Ex vivo displacement of [3H]flunitrazepam from mouse GABA-A benzodiazepine receptor at 10 uM/kg iv dose; assay type: organism-based
Summary of the method: (§1)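 Mice dosed iv by tail vein (drugs in 0.9% NaCl, or 2% ethanol for parent; controls given vehicle); decapitated 30 min later (dose-response) or at 1, 3, 10, 30, 60 min (time course). Brain minus cerebellum homogenized in 50 vol 0.05 M Tris pH 7.4, 4 °C; incubated with ~0.77 nM [3H]flunitrazepam final, 30 min, 25 °C; GF/B filtration, scintillation counting. Mean of four measurements.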

[2] = target: T1, GABA-A receptor; anion channel (Mus musculus); experiment: Ex vivo displacement of [3H]flunitrazepam from mouse GABA-A benzodiazepine receptor at 1 uM/kg iv dose; assay type: organism-based; summary of the method: as §1
[3] = target: T1, GABA-A receptor; anion channel (Mus musculus); experiment: Ex vivo displacement of [3H]flunitrazepam from mouse GABA-A benzodiazepine receptor at 3 uM/kg iv dose; assay type: organism-based; summary of the method: as §1
[4] = Half-life period at 37 degrees C; assay type: ADME
[5] = target: T1, GABA-A receptor; anion channel (Mus musculus); experiment: Ex vivo inhibition of [3H]flunitrazepam binding to mouse GABA-A benzodiazepine receptor; assay type: functional; summary of the method: as §1
[6] = target: T1, GABA-A receptor; anion channel (Mus musculus); experiment: Ex vivo displacement of [3H]flunitrazepam from mouse GABA-A benzodiazepine receptor at 30 uM/kg iv dose (Range 5-10%); assay type: organism-based; summary of the method: as §1

SMILES | Control [1] | Control [2] | Control [3] | half-life [4] | ED50 [5] | Control [6]
Cc1nnc(CNC(=O)CN)n1-c1ccc(Cl)cc1C(=O)c1ccccc1 | 3% | 65% | 50% | 4.33 h | 9 µmol/kg | 
Cc1nnc(CNC(=O)CCCN)n1-c1ccc(Cl)cc1C(=O)c1ccccc1 | 20% | 80% | 51% |  | 320 µmol/kg | 10%
Cc1nnc(CNC(=O)C(N)CC(C)C)n1-c1ccc(Cl)cc1C(=O)c1ccccc1 (configuration not stated) | 25% | 82% | 60% | 1 h | 6 µmol/kg | 10%
Cc1nnc2n1-c1ccc(Cl)cc1C(c1ccccc1)=NC2 |  |  |  |  | 2.9 µmol/kg | 
